In ChEMBL document CHEMBL1129984, “Synthesis and pharmacological characterization of enantiomerically pure muscarinic agonists: difluoromuscarines” (J Med Chem, 1997):

Legend:
[1] = target: Muscarinic acetylcholine receptor M3 (Cavia porcellus) (UniProt Q8VH26); experiment: Intrinsic adtivitiy was measured by the ratio between the maximum response and the maximum response of muscarine in guinea pig bladder at Muscarinic acetylcholine receptor M3; type: functional
In short: (§1)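 Isolated guinea pig tissues in PSS. Responses are expressed as a percentage of the maximal response in the control curve. Potency is given as pD₂ (−log ED₅₀, the agonist concentration producing 50% of maximal contraction). […] Parallel tissues received only (±)-muscarine to check sensitivity. 6–10 observations, mean ± SEM.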

[2] = target: Muscarinic acetylcholine receptor M3 (Cavia porcellus) (UniProt Q8VH26); experiment: Muscarinic potency was evaluated on guinea pig ileum at Muscarinic acetylcholine receptor M3 (expressed as -logED50); type: functional, tissue-based; in short: as §1
[3] = tested on: Muscarinic acetylcholine receptor M2 (Cavia porcellus); experiment: Muscarinic potency was evaluated on guinea pig heart (force) at Muscarinic acetylcholine receptor M2 (expressed as -logED50)
[4] = target: Muscarinic acetylcholine receptor M3 (Cavia porcellus) (UniProt Q8VH26); experiment: Intrinsic adtivitiy was measured by the ratio between the maximum response and the maximum response of muscarine in guinea pig ileum at Muscarinic acetylcholine receptor M3; type: functional, tissue-based; in short: as §1
[5] = target: Muscarinic acetylcholine receptor M3 (Cavia porcellus) (UniProt Q8VH26); experiment: Muscarinic potency was evaluated on guinea pig bladder at Muscarinic acetylcholine receptor M3 (expressed as -logED50); type: functional; in short: as §1
[6] = tested on: Muscarinic acetylcholine receptor M2 (Cavia porcellus); experiment: Intrinsic activity was measured as the ratio between the maximum response and the maximum response of muscarine in guinea pig heart at Muscarinic acetylcholine receptor M2
[7] = target: T1, Muscarinic acetylcholine receptor M2 (Homo sapiens) (UniProt P08172); experiment: Relative efficacy was evaluated on guinea pig heart (rate) at Muscarinic acetylcholine receptor M2; type: functional; conditions: Cavia porcellus; target entry is the homologue from another species
T1 sequence (whole entry): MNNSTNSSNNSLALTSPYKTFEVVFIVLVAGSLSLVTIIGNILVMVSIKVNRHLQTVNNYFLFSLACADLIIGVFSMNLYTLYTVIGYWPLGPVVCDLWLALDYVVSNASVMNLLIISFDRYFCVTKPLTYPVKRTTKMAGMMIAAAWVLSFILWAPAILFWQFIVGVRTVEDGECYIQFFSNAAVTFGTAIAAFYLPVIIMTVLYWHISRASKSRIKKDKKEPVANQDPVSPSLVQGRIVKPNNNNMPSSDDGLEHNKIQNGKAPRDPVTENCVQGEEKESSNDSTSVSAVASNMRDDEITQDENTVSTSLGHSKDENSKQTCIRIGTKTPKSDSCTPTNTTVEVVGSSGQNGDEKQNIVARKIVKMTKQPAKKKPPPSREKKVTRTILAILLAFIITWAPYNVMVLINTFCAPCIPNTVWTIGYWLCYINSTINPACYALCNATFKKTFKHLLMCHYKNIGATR
In short: (§2)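 Dissociation constants and relative efficacies derived from guinea pig tissue agonist responses by the Furchgott and Bursztyn method.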

[8] = target: Muscarinic acetylcholine receptor M3 (Cavia porcellus) (UniProt Q8VH26); experiment: Relative efficacy was evaluated on guinea pig ileum at Muscarinic acetylcholine receptor M3; type: functional, tissue-based; in short: as §2
Cavia porcellus [9] = species: Cavia porcellus; experiment: Dissociation constant was evaluated on guinea pig ileum at M3 muscarinic receptor; in short: as §2
[10] = target: T2, Muscarinic acetylcholine receptor M1 (Rattus norvegicus) (UniProt P08482); experiment: Muscarinic potency was evaluated at ganglionic Muscarinic acetylcholine receptor M1 mediating Tachycardia in the pithed rat (Increase in heart rate)
T2 sequence (whole entry): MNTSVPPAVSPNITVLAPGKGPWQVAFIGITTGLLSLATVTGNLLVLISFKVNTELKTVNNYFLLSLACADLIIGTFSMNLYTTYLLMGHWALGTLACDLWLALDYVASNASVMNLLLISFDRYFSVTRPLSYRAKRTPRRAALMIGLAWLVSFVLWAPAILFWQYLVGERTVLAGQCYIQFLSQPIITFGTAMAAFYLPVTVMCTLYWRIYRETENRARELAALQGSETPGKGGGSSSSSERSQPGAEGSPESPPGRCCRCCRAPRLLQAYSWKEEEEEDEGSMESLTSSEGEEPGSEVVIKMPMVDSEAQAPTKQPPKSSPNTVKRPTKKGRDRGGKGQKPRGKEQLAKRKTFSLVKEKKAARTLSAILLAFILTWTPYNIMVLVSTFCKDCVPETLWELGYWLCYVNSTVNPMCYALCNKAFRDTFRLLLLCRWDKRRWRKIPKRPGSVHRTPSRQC
In short: (§3)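 Pithed rats, artificially respired at 60 cycles/min, 1 mL/100 g, and equilibrated ≥30 min until heart rate was stable (basal 300 ± 8 beats/min). Agonists in 0.9% saline given iv at 0.1 mL/100 g, with full recovery between single doses. Heart rate measured from the carotid pressure pulse. ED₅₀ read graphically from dose–response curves. 5–9 observations, mean ± SEM.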

Cavia porcellus [11] = species: Cavia porcellus; experiment: Dissociation constant was evaluated on guinea pig heart (force) at M2 muscarinic receptor; in short: as §2
Cavia porcellus [12] = species: Cavia porcellus; experiment: Dissociation constant was evaluated on guinea pig heart (rate) at M2 muscarinic receptor; in short: as §2
[13] = tested on: Muscarinic acetylcholine receptor M2 (Cavia porcellus); experiment: Muscarinic potency was evaluated on guinea pig heart (rate) at Muscarinic acetylcholine receptor M2
Cavia porcellus [14] = species: Cavia porcellus; experiment: Dissociation constant was evaluated on guinea pig bladder at M3 muscarinic receptor; in short: as §2
[15] = target: Muscarinic acetylcholine receptor M3 (Cavia porcellus) (UniProt Q8VH26); experiment: Relative efficacy was evaluated on guinea pig bladder at Muscarinic acetylcholine receptor M3; type: functional; in short: as §2
[16] = target: T3, Muscarinic acetylcholine receptor M2 (Rattus norvegicus) (UniProt P10980); experiment: Muscarinic potency was evaluated at cardiac Muscarinic acetylcholine receptor M2 mediating Bradycardia in the pithed rat (Decrease in heart rate); type: functional; in short: as §3
T3 sequence (whole entry): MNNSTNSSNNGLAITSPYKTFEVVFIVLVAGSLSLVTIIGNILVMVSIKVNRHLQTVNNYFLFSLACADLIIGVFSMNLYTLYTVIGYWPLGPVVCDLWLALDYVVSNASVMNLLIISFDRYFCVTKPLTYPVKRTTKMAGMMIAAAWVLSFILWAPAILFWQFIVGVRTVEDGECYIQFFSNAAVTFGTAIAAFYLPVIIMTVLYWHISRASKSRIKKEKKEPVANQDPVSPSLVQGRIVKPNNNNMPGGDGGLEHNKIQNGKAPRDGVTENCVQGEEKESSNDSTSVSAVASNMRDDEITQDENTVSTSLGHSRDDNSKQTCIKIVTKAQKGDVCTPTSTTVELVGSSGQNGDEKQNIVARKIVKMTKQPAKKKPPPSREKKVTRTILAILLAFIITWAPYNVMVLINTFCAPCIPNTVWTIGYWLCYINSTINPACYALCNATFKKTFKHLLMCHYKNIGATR

[17] = target: T1, Muscarinic acetylcholine receptor M2 (Homo sapiens); experiment: Relative efficacy was evaluated on guinea pig heart (force) at Muscarinic acetylcholine receptor M2; type: functional; conditions: Cavia porcellus; target entry is the homologue from another species; in short: as §2

Sequence of Muscarinic acetylcholine receptor M3 (Cavia porcellus) (Q8VH26 1-587): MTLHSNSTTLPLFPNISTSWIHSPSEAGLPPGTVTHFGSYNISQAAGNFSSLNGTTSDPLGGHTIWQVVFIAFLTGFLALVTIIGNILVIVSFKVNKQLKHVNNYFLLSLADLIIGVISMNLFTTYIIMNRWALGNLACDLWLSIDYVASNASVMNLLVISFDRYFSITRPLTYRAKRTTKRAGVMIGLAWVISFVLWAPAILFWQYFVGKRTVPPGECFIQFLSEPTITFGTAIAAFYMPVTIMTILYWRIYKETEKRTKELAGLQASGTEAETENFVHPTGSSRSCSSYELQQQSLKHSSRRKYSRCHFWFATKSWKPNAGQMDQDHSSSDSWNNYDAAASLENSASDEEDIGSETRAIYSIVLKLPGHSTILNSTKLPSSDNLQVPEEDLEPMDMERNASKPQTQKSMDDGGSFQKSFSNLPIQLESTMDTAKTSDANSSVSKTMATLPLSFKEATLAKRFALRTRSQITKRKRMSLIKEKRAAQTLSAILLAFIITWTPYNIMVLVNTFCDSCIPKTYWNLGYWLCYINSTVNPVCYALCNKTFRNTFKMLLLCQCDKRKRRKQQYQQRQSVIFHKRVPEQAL

Compound	Intrinsic activity [1]	pD2 [2]	pD2 [3]	Intrinsic activity [4]	pD2 [5]	Intrinsic activity [6]	Relative efficacy [7]	Relative efficacy [8]	-Log Kd (Cavia porcellus [9])	ED50 [10] [mg/kg]	-Log Kd (Cavia porcellus [11])	-Log Kd (Cavia porcellus [12])	-Log ED50 [13]	-Log Kd (Cavia porcellus [14])	Relative efficacy [15]	ED50 [16] [mg/kg]	Relative efficacy [17]
C[C@H]1O[C@H](C[N+](C)(C)C)CC1(F)F	0.67	4.85	5.77	0.99	3.95	0.98	–	–	–	–	–	–	–	–	–	–	–
C[C@@H]1O[C@H](C[N+](C)(C)C)CC1(F)F	0.83	5.8	6.56	0.99	5.23	1	23	0.9	4.7	0.05	4.37	3.39	6.58	4.4	0.6	0.14	1.6
C[C@H]1O[C@@H](C[N+](C)(C)C)CC1(F)F	0.95	5.53	5.76	0.98	3.82	0.97	10	0.8	4.47	0.1	3.64	3.48	6.31	3.71	0.2	0.274	1.3
C[C@@H]1O[C@H](C[N+](C)(C)C)C[C@H]1O (racemic) [MUSCARINE]	–	7.1	–	1	5.69	–	–	–	5.95	–	–	–	–	4.62	–	–	–
C[C@@H]1O[C@@H](C[N+](C)(C)C)CC1(F)F	1	5.33	6.28	0.97	4.16	1	–	–	–	–	–	–	–	–	–	–	–
C[C@@H]1O[C@H](C[N+](C)(C)C)C[C@H]1F	0.88	7.36	6.73	0.95	5.66	0.98	0.2	3	5.72	0.0045	4.67	5.77	6.87	4.39	1.5	0.0235	1.2
